In general, ED50 refers to the dose that gives a 50% effect, or the effect in half of the subjects. Higher therefore signals a need for a large dose.

Test [1] has as its system Mus musculus. Briefly: Percentage efficacy to normalize the blood glucose levels to that of normal mouse in ob/ob mouse after 3 days and 4 hours of 100 mg/kg dose administration. Format: functional. Put shortly: (§1)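 Adult male C57BL ob/ob mice, n = 6/group, matched on day-0 blood glucose; non-diabetic animals (<150 mg/dL basal) excluded. Oral dosing each morning days 1-3 in 0.5% CMC with 0.2% Tween-80. Tail-nick blood glucose by YSI analyzer. % efficacy = {1 − ([glc]cpd − 100)/([glc]veh − 100)} × 100. Significance by t-test vs vehicle, p < 0.05.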

Test [2] concerns Mus musculus. Briefly: Percentage efficacy to normalize the blood glucose levels to that of normal mouse in ob/ob mouse after 3 days and 4 hours of 30 mg/kg dose administration. The format is functional. The method in brief:
as §1

The subject of test [3] is Mus musculus. Briefly: Percentage efficacy to normalize the blood glucose levels to that of normal mouse in ob/ob mouse after 3 days and 8 hours of 100 mg/kg dose administration. Format: functional. Put shortly: as §1
Test [4] is filed under the species Mus musculus. Briefly: Effective dose for glucose lowering in ob/ob mice. Format: functional. Put shortly:
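ob/ob mice, once-daily oral dosing for 3 days in 0.5% CMC/0.2% Tween-80, or in 40% microemulsion (Cremophor RH40, corn oil-monoglyceride, propylene glycol, ethanol) where stated; tail-nick blood glucose. % efficacy computed as below at selected doses; ED50 from sigmoidal fit of dose-response curve.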

Test [5] relates to Mus musculus. Briefly: Percentage efficacy to normalize the blood glucose levels to that of normal mouse in ob/ob mouse after 3 days and 8 hours of 30 mg/kg dose administration. The format is functional. Put shortly: as §1
The test system of test [6] is Mus musculus. Briefly: Percentage efficacy to normalize the blood glucose levels to that of normal mouse in ob/ob mouse after 3 days and 4 hours of 100 mg/kg dose administration; Nonsignificant. The format is functional, organism-based. On the set-up: dose 100 mg/kg. Put shortly: as §1
Test [7] deals with Mus musculus. Briefly: Percentage efficacy to normalize the blood glucose levels to that of normal mouse in ob/ob mouse after 3 days and 4 hours of 30 mg/kg dose administration; Nonsignificant. Format: functional, organism-based. On the set-up: dose 30 mg/kg. Put shortly:
as §1

Consider `CN(C)C(=O)Cc1cn(-c2cccc(C(F)(F)F)c2)nc1-c1ccc2c(c1)Cc1ccccc1-2`, for which the Efficacy came out at 87% with Mus musculus [1], 113% in the test on Mus musculus [2], 57% in the test on Mus musculus [3] and 115% in the test with Mus musculus [5]. Further, in the test listed under Mus musculus [4], the ED50 stood at 0.05 mg/kg/day.
As for `O=C(Cc1cn(-c2cccc(C(F)(F)F)c2)nc1-c1ccc(Cl)c(Cl)c1)N1CCN(C(c2ccccc2)c2ccccc2)CC1`, the Efficacy entry is “Not significant” in the test with Mus musculus [6], “Not significant” in the test on Mus musculus [7], 45% in the test on Mus musculus [3] and 48% with Mus musculus [5].
As to `CN(C)C(=O)Cc1cn(-c2cccc(C(F)(F)F)c2)nc1-c1ccc(-c2ccccc2)cc1`, the Efficacy amounted to 84% in the test with Mus musculus [1], 80% with Mus musculus [2], 69% with Mus musculus [3] and 94% in the test with Mus musculus [5]. The compound further gave an ED50 in the test listed under Mus musculus [4] of 1.3 mg/kg/day.

The values above are taken from ChEMBL document CHEMBL1134551, “The effect of 1,3-diaryl-[1H]-pyrazole-4-acetamides on glucose utilization in ob/ob mice” (2001).
